From ChEMBL document CHEMBL3877264, “Quinolidene-rhodanine conjugates: Facile synthesis and biological evaluation” (Eur J Med Chem, 2017)
Converted amounts (≈) assume the structure as drawn.

Key:
Pseudomonas fluorescens [1] = assay: Growth inhibition of Pseudomonas fluorescens NCIM 2036 at 10 ug/ml measured after 8 hrs relative to control; type: functional; details: NCIM 2036, 8 h, read-out: GI
How it was run: (§1)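 Bacteria grown in LB at 37 °C and 180 rpm to OD 1. Compounds added to wells, then 0.1% inoculum of 1 OD culture (620 nm). Growth read as OD at 620 nm after 8 h for gram-negative and after 12 h for gram-positive strains.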

Pseudomonas fluorescens [2] = assay: Growth inhibition of Pseudomonas fluorescens NCIM 2036 at 30 ug/ml measured after 8 hrs relative to control; type: functional; details: NCIM 2036, 8 h, read-out: GI; how it was run: as §1
[3] = tested on: Mycobacterium tuberculosis; assay: Growth inhibition of Mycobacterium bovis BCG ATCC 35743 at dormant stage at 25 ug/ml measured after 12 days by nitrate reductase dye based two fold dilution method relative to control; type: functional; details: BCG str. ATCC 35743, 288 h, read-out: GI
How it was run: (§2)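 M. bovis BCG was grown in Dubos medium and assayed in Mycobacterium pheli minimal medium (pH 6.6), with compounds from DMSO stocks. Incubation lasted 8 days for active and 12 days for dormant cultures. Viability was read by nitrate reductase at 540 nm against cell-free blanks, with vehicle set as 100% growth. Primary screen was at 30, 10 and 3 µg/ml, in triplicate, mean ± SD. MIC was taken from dose-response curves.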

[4] = Cytotoxicity against primary HUVEC assessed as growth inhibition at 100 ug/ml measured after 48 hrs by MTT assay relative to control; type: toxicity, cell-based; details: human, read-out: GI
[5] = tested on: Mycobacterium tuberculosis; assay: Growth inhibition of Mycobacterium tuberculosis H37Ra ATCC 25177 at dormant stage measured after 12 days by XTT dye based two fold dilution method; type: functional; details: H37Ra ATCC 25177, 288 h
How it was run: (§3)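 MTB H37Ra was grown in Dubos medium, then exposed in Mycobacterium pheli minimal medium (pH 6.6) to compounds dissolved in DMSO. The assay ended on day 8 (active) or day 12 (dormant). Viable cells were measured by XTT reduction menadione assay at 470 nm, blank-corrected, relative to vehicle control. Triplicates were expressed as mean ± SD. MIC came from dose-response curves.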

[6] = Cytotoxicity against human THP1 cells measured after 48 hrs by MTT assay; type: toxicity, cell-based, THP-1
How it was run: (§4)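 MTT assay with 48 h compound exposure. THP-1 macrophages made by 24 h PMA treatment. Each concentration tested in triplicate in one experiment. % cytotoxicity = (control−test)/(control−blank)×100, with control = cells + DMSO and blank = medium without cells. IC50 from % survival versus concentration plots.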

Aspergillus niger = assay: Antifungal activity against Aspergillus niger NCIM 1196 by standard agar method; type: functional
How it was run: (§5)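 MICs determined by standard agar method; DMSO as solvent control.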

[7] = Selectivity index, ratio of GI50 for human A549 cells to MIC for Mycobacterium tuberculosis H37Ra ATCC 25177 at dormant stage; type: toxicity, cell-based; details: read-out: Selectivity Index
How it was run: (§6)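 SI is the cell-line GI50 divided by the dormant-stage mycobacterial MIC. […] THP-1 macrophages were PMA-differentiated for 24 h.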

Aspergillus flavus = assay: Antifungal activity against Aspergillus flavus NCIM 539 by standard agar method; type: functional; how it was run: as §5
[8] = tested on: Mycobacterium tuberculosis; assay: Growth inhibition of Mycobacterium bovis BCG ATCC 35743 at dormant stage at 12.5 ug/ml measured after 12 days by nitrate reductase dye based two fold dilution method relative to control; type: functional; details: BCG str. ATCC 35743, 288 h, read-out: GI
[9] = Cytotoxicity against human A549 cells assessed as growth inhibition at 100 ug/ml measured after 48 hrs by MTT assay relative to control; type: toxicity, cell-based; details: read-out: GI
[10] = Selectivity index, ratio of GI50 for HUVEC to MIC for Mycobacterium bovis BCG ATCC 35743 at dormant stage; details: pooled result: one value given for 6 cell lines, strains, targets or settings; how it was run: as §6
[11] = tested on: Mycobacterium tuberculosis; assay: Growth inhibition of Mycobacterium tuberculosis H37Ra ATCC 25177 at dormant stage at 50 ug/ml measured after 12 days by XTT dye based two fold dilution method relative to control; type: functional; details: H37Ra ATCC 25177, 288 h, read-out: GI; how it was run: as §3
[12] = tested on: Mycobacterium tuberculosis; assay: Growth inhibition of Mycobacterium tuberculosis H37Ra ATCC 25177 at active stage at 12.5 ug/ml measured after 8 days by XTT dye based two fold dilution method relative to control; type: functional; details: H37Ra ATCC 25177, 192 h, read-out: GI
[13] = tested on: Mycobacterium tuberculosis; assay: Growth inhibition of Mycobacterium bovis BCG ATCC 35743 at active stage at 12.5 ug/ml measured after 8 days by nitrate reductase dye based two fold dilution method relative to control; type: functional; details: BCG str. ATCC 35743, 192 h, read-out: GI
[14] = tested on: Mycobacterium tuberculosis; assay: Growth inhibition of Mycobacterium tuberculosis H37Ra ATCC 25177 at active stage at 3.13 ug/ml measured after 8 days by XTT dye based two fold dilution method relative to control; type: functional; details: H37Ra ATCC 25177, 192 h, read-out: GI; how it was run: as §3
[15] = Cytotoxicity against human HeLa cells measured after 48 hrs by MTT assay; type: toxicity, cell-based
[16] = tested on: Mycobacterium tuberculosis; assay: Growth inhibition of Mycobacterium bovis BCG ATCC 35743 at dormant stage at 1.56 ug/ml measured after 12 days by nitrate reductase dye based two fold dilution method relative to control; type: functional; details: BCG str. ATCC 35743, 288 h, read-out: GI; how it was run: as §2
[17] = Selectivity index, ratio of GI50 for human PANC1 cells to MIC for Mycobacterium tuberculosis H37Ra ATCC 25177 at dormant stage; type: toxicity, cell-based, PANC-1; details: read-out: Selectivity Index; how it was run: as §6
[18] = Selectivity index, ratio of GI50 for […]-differentiated human THP1 cells to MIC for Mycobacterium tuberculosis H37Ra ATCC 25177 at dormant stage; type: toxicity, cell-based, THP-1; details: read-out: Selectivity Index; how it was run: as §6
[19] = tested on: Mycobacterium tuberculosis; assay: Growth inhibition of Mycobacterium bovis BCG ATCC 35743 at dormant stage at 100 ug/ml measured after 12 days by nitrate reductase dye based two fold dilution method relative to control; type: functional; details: BCG str. ATCC 35743, 288 h, read-out: GI; how it was run: as §2
Candida albicans = assay: Antifungal activity against Candida albicans NCIM 3471 by standard agar method; type: functional; how it was run: as §5
Bacillus subtilis = assay: Growth inhibition of Bacillus subtilis NCIM 2079 at 30 ug/ml measured after 12 hrs relative to control; type: functional; details: NCIM 2079, 12 h, read-out: GI; how it was run: as §1
[20] = tested on: Mycobacterium tuberculosis; assay: Growth inhibition of Mycobacterium bovis BCG ATCC 35743 at active stage at 25 ug/ml measured after 8 days by nitrate reductase dye based two fold dilution method relative to control; type: functional; details: BCG str. ATCC 35743, 192 h, read-out: GI; how it was run: as §2
[21] = Cytotoxicity against […]-differentiated human THP1 cells measured after 48 hrs by MTT assay; type: toxicity, cell-based, THP-1; how it was run: as §4
[22] = tested on: Mycobacterium tuberculosis; assay: Growth inhibition of Mycobacterium tuberculosis H37Ra ATCC 25177 at dormant stage at 1.56 ug/ml measured after 12 days by XTT dye based two fold dilution method relative to control; type: functional; details: H37Ra ATCC 25177, 288 h, read-out: GI; how it was run: as §3
[23] = Selectivity index, ratio of GI50 for HUVEC to MIC for Mycobacterium tuberculosis H37Ra ATCC 25177 at dormant stage
Staphylococcus aureus = assay: Growth inhibition of Staphylococcus aureus NCIM 2010 at 3 ug/ml measured after 12 hrs relative to control; type: functional; details: NCIM 2010, 12 h, read-out: GI; how it was run: as §1
[24] = tested on: Mycobacterium tuberculosis; assay: Growth inhibition of Mycobacterium tuberculosis H37Ra ATCC 25177 at active stage measured after 8 days by XTT dye based two fold dilution method; type: functional; details: H37Ra ATCC 25177, 192 h; how it was run: as §3

| SMILES | inhibition of growth at 10 µg/mL (Pseudomonas fluorescens [1]) [%] | inhibition of growth at 30 µg/mL (Pseudomonas fluorescens [2]) [%] | inhibition of growth at 25 µg/mL [3] [%] | inhibition at 48 h, 100 ug/ml [4] [%] | IC50 [5] [µg/mL] | IC90 [5] [µg/mL] | GI50 at 48 h [6] [µg/mL] | MIC (Aspergillus niger) [µg/mL] | MIC (Aspergillus flavus) [µg/mL] | inhibition of growth at 12.5 µg/mL [8] [%] | inhibition at 48 h, 100 ug/ml [9] [%] | inhibition of growth at 50 µg/mL [11] [%] | inhibition of growth at 12.5 µg/mL [12] [%] | inhibition of growth at 3.13 µg/mL [14] [%] | GI50 at 48 h [15] [µg/mL] | inhibition of growth at 1.56 µg/mL [16] [%] | inhibition of growth at 30 µg/mL (Bacillus subtilis) [%] | GI50 at 48 h [21] [µg/mL] | inhibition of growth at 1.56 µg/mL [22] [%] | inhibition of growth at 3 µg/mL (Staphylococcus aureus) [%] | further results |
| --- | --- | --- | --- | --- | --- | --- | --- | --- | --- | --- | --- | --- | --- | --- | --- | --- | --- | --- | --- | --- | --- |
| O=C1NC(=S)S/C1=C\c1cc2cc(F)ccc2nc1Cl | 54.6 | 50.2 | 100 | 34.2 | 5.1 (≈ 15.7 µM) | 18 (≈ 55.4 µM) | > 100 | 25 (≈ 77 µM) | 12.5 (≈ 38.5 µM) | 100 | 40 | 110 | 99.9 | 52.6 | > 100 | -2.98 | -3.29 | > 100 | -0.73 | 45.3 | selectivity ratio [7]: 5.6; Selectivity Index [10]: 18.9; inhibition of growth at 12.5 µg/mL [13]: 98.3%; selectivity ratio [17]: 5.6; selectivity ratio [18]: 5.6; inhibition of growth at 100 µg/mL [19]: 98.5%; MIC (Candida albicans): 50 µg/mL (≈ 154 µM); inhibition of growth at 25 µg/mL [20]: 99%; Selectivity Index [23]: 5.6 |
| Cc1cccc2cc(/C=C3\SC(=S)N(CC(=O)O)C3=O)c(Cl)nc12 | 21.3 | 54.8 | – | 34 | 10.3 (≈ 27.2 µM) | 19.9 (≈ 52.5 µM) | > 100 | 200 (≈ 528 µM) | 100 (≈ 264 µM) | – | 15.6 | 102 | 22 | -10.2 | > 100 | – | -24.5 | > 100 | 15.7 | -24.6 | selectivity ratio [7]: 5; IC50 [24]: 21.2 µg/mL (≈ 56 µM); IC90 [24]: 27.3 µg/mL (≈ 72.1 µM); selectivity ratio [17]: 5; selectivity ratio [18]: 5; Selectivity Index [23]: 5 |
| O=C(O)CN1C(=O)/C(=C/c2cc3cc(F)ccc3nc2Cl)SC1=S | 1.08 | 2.4 | 99.8 | 31.2 | > 30 | > 30 | > 100 | 25 (≈ 65.3 µM) | 100 (≈ 261 µM) | 99.8 | 33.7 | 83.2 | -3.91 | -12.6 | > 100 | 99.4 | -5.15 | > 100 | 22.6 | -0.864 | IC50 [24]: > 30 µg/mL; IC90 [24]: > 30 µg/mL; inhibition of growth at 100 µg/mL [19]: 98.2%; MIC (Candida albicans): 50 µg/mL (≈ 131 µM) |
| COc1ccc2cc(/C=C3\SC(=S)NC3=O)c(Cl)nc2c1 | 43.5 | 46.2 | 99.8 | 25.4 | 10 (≈ 29.7 µM) | > 30 | > 100 | 75 (≈ 223 µM) | 100 (≈ 297 µM) | 98.8 | 27.6 | 104 | 83.1 | 8.88 | > 100 | -29.2 | 8.36 | > 100 | -28.4 | 9.19 | Selectivity Index [10]: 60.2; inhibition of growth at 12.5 µg/mL [13]: 98.9%; IC50 [24]: 5.7 µg/mL (≈ 16.9 µM); IC90 [24]: 21.1 µg/mL (≈ 62.6 µM); inhibition of growth at 100 µg/mL [19]: 99%; MIC (Candida albicans): 50 µg/mL (≈ 148 µM); inhibition of growth at 25 µg/mL [20]: 98.4% |
